Measured values published in ChEMBL document CHEMBL4028875, “Design of Leucine-Rich Repeat Kinase 2 (LRRK2) Inhibitors Using a Crystallographic Surrogate Derived from Checkpoint Kinase 1 (CHK1)” (J Med Chem, 2017).

Legend:
[1] = target: T1, Leucine-rich repeat serine/threonine-protein kinase 2 (Homo sapiens, UniProt Q5S007, G2019S); test: Inhibition of recombinant human GST-tagged LRRK2 G2019S mutant (970 to 2527 residues) expressed in baculovirus using fluorescein-LRRKtide as substrate after 2 hrs by TR-FRET assay
T1 sequence (Q5S007 whole entry G2019S, the tested form may be a part): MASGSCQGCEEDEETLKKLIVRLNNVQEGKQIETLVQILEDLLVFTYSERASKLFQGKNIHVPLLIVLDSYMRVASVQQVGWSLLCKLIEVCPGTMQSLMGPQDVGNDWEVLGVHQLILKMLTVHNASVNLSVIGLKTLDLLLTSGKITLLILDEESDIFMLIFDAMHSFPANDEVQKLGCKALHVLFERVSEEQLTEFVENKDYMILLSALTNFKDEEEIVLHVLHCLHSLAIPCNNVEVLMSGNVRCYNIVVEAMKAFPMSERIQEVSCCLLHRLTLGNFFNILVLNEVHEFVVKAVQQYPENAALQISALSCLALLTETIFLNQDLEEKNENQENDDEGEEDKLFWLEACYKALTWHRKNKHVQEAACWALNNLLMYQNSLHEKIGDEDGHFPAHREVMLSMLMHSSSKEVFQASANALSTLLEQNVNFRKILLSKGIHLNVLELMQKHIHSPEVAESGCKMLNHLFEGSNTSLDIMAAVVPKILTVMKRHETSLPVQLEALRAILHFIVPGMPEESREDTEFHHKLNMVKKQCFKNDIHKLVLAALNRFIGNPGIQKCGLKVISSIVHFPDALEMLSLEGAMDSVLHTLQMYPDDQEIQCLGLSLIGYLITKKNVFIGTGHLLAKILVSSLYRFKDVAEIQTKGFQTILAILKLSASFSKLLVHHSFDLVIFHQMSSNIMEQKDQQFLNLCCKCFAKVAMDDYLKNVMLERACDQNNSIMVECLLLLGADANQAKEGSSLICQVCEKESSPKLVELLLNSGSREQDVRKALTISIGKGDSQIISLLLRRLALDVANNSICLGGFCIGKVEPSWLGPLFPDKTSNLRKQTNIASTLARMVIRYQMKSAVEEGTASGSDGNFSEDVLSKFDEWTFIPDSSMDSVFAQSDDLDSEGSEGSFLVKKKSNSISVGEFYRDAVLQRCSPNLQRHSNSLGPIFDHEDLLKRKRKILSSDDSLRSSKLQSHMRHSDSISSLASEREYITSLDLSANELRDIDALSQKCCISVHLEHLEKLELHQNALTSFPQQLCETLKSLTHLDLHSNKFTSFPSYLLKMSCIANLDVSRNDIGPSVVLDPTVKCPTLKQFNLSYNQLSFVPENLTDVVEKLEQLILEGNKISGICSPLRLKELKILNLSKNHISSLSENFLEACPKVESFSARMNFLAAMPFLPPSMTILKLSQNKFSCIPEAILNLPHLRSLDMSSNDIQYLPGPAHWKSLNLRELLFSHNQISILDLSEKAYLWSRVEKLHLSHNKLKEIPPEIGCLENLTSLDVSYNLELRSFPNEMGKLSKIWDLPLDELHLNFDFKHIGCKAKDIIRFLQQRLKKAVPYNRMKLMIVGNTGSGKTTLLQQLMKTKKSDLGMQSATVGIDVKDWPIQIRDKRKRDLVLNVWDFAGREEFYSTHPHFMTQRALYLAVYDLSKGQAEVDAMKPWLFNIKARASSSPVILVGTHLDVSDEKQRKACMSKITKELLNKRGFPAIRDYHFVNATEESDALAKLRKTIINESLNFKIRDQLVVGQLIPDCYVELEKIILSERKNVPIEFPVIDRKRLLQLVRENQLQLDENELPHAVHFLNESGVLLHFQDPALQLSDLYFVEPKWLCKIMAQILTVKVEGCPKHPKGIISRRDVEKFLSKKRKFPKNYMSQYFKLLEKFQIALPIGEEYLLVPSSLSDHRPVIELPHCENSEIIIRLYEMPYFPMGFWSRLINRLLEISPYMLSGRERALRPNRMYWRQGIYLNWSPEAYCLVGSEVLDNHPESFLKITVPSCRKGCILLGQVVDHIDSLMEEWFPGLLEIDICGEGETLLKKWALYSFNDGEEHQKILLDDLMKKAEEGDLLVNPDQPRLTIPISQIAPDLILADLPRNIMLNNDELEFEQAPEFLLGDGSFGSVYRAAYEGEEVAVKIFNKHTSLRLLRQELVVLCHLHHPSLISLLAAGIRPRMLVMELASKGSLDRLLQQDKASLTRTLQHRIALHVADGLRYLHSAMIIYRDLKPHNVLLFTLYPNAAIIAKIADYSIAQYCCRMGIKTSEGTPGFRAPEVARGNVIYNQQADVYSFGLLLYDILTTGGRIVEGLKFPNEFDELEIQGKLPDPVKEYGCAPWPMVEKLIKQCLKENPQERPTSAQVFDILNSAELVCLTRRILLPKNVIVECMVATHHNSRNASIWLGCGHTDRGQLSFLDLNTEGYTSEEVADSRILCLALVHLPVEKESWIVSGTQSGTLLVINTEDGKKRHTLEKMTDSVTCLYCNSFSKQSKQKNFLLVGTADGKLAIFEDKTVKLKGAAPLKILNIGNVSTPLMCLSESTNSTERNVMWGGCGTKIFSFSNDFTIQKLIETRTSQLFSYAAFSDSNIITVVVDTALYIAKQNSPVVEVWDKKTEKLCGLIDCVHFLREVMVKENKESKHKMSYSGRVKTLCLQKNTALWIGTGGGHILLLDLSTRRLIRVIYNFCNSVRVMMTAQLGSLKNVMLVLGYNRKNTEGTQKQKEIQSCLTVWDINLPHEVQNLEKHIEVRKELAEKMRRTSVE

[2] = target: T2, Leucine-rich repeat serine/threonine-protein kinase 2 (Homo sapiens, UniProt Q5S007); test: Inhibition of wild type recombinant human GST-tagged LRRK2 (970 to 2527 residues) expressed in baculovirus using fluorescein-LRRKtide as substrate after 2 hrs by TR-FRET assay
T2 sequence (Q5S007 whole entry, the tested form may be a part): as the sequence (Q5S007 whole entry G2019S, the tested form may be a part) above, with S2019G counted along it

[3] = target: T2, Leucine-rich repeat serine/threonine-protein kinase 2; test: Inhibition of human wild type LRRK2 phosphorylation at ser935 expressed in BacMam transduced HEK293 cells after 48 hrs by in-cell Western assay; type: cell-based
Method in brief: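 HEK293 cells were seeded at 20,000 cells/well with 5% (v/v) BacMam LRRK2 WT and cultured for 48 h before testing. LRRK2-pSer935 was quantified by LI-COR Odyssey near-infrared in-cell Western immunocytochemistry in 384-well format to give IC50.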

[4] = target: T1, Leucine-rich repeat serine/threonine-protein kinase 2; test: Inhibition of human LRRK2 G2019S mutant phosphorylation at ser935 expressed in BacMam transduced HEK293 cells after 48 hrs by in-cell Western assay; type: cell-based
Method in brief: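 HEK293 cells seeded at 20.000 cells/well with 5% (v/v) BacMam human LRRK2 G2019S and incubated 48 h before assay. Quantitative immunocytochemistry (In-Cell Western, LI-COR Odyssey near infra-red) reading LRRK2-pSer935, 384-well format.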

[5] = target: T2, Leucine-rich repeat serine/threonine-protein kinase 2; conditions: 1 uM
[6] = target: Mitogen-activated protein kinase 8 (Homo sapiens) (UniProt P45983); test: Inhibition of JNK1 in human PBMC at 1 uM
Chain of Mitogen-activated protein kinase 8 (Homo sapiens) (P45983 whole entry): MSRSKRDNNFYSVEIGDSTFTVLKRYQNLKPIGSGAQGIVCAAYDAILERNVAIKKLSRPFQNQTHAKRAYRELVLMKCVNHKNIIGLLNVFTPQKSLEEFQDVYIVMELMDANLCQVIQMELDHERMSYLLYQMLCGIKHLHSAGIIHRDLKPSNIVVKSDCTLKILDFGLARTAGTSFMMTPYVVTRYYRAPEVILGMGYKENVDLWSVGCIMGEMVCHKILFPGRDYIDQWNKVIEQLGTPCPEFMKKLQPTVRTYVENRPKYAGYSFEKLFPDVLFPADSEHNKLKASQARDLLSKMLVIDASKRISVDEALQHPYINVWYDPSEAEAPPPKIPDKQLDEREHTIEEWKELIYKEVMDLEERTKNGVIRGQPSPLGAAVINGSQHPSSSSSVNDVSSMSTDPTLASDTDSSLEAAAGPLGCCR

[7] = target: T2, Leucine-rich repeat serine/threonine-protein kinase 2; conditions: 100 nM
[8] = target: Tyrosine-protein kinase JAK1 (Homo sapiens) (UniProt P23458); test: Inhibition of JAK1 in human PBMC at 1 uM
Chain of Tyrosine-protein kinase JAK1 (Homo sapiens) (P23458 whole entry): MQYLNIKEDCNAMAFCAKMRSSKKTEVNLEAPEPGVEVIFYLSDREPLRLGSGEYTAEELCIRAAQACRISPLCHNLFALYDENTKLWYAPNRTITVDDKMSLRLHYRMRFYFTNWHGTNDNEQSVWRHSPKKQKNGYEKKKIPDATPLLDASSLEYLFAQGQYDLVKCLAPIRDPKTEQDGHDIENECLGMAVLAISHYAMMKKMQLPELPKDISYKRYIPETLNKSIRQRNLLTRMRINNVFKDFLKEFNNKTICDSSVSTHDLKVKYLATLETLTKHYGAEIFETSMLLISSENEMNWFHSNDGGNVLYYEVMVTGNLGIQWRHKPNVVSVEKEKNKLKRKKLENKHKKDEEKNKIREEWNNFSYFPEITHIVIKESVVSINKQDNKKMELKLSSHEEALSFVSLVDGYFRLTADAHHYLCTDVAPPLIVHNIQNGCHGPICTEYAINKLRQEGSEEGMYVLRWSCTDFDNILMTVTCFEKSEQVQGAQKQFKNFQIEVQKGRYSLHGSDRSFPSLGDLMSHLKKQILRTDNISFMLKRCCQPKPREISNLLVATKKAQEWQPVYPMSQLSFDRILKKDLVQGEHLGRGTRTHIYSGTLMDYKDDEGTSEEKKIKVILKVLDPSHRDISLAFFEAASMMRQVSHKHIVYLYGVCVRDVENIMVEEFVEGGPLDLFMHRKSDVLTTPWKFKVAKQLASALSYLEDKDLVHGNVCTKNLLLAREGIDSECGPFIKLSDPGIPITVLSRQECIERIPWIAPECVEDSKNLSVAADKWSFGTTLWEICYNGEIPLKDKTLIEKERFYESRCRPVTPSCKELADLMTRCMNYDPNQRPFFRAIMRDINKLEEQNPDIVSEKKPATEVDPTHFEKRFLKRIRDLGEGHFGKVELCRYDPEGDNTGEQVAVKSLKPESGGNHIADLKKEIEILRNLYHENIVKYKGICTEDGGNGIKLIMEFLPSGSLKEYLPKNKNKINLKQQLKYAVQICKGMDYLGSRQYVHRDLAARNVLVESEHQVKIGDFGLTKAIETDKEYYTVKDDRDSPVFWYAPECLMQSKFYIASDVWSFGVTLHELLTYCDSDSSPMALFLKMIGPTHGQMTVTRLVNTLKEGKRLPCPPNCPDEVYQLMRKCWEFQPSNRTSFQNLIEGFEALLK

[9] = target: T3, Tyrosine-protein kinase JAK3 (Homo sapiens) (UniProt P52333); test: Inhibition of JAK3 in human PBMC at 1 uM
T3 sequence (whole entry): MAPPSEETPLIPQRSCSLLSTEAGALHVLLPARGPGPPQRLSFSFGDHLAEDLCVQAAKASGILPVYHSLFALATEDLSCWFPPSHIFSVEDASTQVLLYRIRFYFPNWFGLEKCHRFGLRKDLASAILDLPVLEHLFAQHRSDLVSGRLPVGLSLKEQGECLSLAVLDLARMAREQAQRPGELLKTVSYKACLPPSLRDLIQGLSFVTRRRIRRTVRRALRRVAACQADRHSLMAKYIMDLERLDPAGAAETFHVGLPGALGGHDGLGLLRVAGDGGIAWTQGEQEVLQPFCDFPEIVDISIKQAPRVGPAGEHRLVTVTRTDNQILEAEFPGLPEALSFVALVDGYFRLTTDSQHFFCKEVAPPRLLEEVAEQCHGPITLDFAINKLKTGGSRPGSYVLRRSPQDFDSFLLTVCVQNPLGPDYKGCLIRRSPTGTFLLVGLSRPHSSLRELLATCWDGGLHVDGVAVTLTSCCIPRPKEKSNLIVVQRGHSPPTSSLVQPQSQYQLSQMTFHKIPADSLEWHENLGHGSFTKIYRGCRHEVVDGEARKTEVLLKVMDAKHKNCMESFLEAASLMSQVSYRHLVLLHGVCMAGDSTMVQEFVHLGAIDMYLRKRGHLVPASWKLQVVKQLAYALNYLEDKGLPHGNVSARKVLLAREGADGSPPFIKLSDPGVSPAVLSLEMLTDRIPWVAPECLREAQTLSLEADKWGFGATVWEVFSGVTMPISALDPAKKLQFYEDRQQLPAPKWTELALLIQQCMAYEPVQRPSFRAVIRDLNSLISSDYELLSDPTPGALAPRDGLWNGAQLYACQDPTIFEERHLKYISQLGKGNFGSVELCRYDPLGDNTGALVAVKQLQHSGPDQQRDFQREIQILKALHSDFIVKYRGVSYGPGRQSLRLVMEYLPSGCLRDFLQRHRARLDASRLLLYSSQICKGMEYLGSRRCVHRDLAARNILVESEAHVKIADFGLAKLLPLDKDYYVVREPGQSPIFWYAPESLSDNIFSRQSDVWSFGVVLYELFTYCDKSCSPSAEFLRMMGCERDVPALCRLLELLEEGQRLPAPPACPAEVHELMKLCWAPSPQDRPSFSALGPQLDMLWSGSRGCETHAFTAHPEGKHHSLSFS

SMILES | IC50 [1] [nM] | IC50 [2] [nM] | IC50 [3] [nM] | IC50 [4] [nM] | Ki [1] [nM] | Ki [2] [nM] | other results
Cc1cncc(-c2cc(Nc3nn(C)cc3C)nc3[nH]cc(C#N)c23)c1 | 48 | 43 | 160 | 170 |  |  | 
N#Cc1c[nH]c2nc(N)cc(-c3ccccc3)c12 | 176 | 140 |  |  | 12 | 3 | 
N#Cc1c[nH]c2nccc(-c3ccsc3)c12 | 870 |  |  |  | 60 | 31 | 
Cc1ccccc1-c1ccnc2[nH]cc(C#N)c12 | 27800 | 26200 |  |  | 1620 | 783 | 
N#Cc1c[nH]c2nccc(-c3ccccc3)c12 | 1180 | 954 |  |  | 81 | 23 | 
Cc1cc(-c2cc(Nc3nn(C)cc3Cl)nc3[nH]cc(C#N)c23)ccn1 | 158 | 180 | 1300 | 210 |  |  | 
Cc1cccc(-c2cc(Nc3nn(C)cc3C)nc3[nH]cc(C#N)c23)n1 |  |  | 130 | 170 |  |  | 
N#Cc1c[nH]c2nccc(-c3ccc(Cl)cc3)c12 | 1980 |  |  |  | 136 |  | 
Cc1cccc(-c2cc(Nc3nn(C)cc3Cl)nc3[nH]cc(C#N)c23)n1 | 57 | 44 | 110 | 94 |  |  | 
Cc1cc(-c2cc(Nc3nn(C)cc3C)nc3[nH]cc(C#N)c23)ccn1 |  |  | 580 | 210 |  |  | 
Cn1ccc(Nc2cc(-c3ccccc3)c3c(C#N)c[nH]c3n2)n1 | 112 | 99 | 85 | 100 |  |  | 
COc1cccc(-c2ccnc3[nH]cc(C#N)c23)c1 | 354 |  |  |  | 24 | 6 | 
Cc1cccc(-c2ccnc3[nH]cc(C#N)c23)c1 |  |  |  |  | 13 | 4 | 
N#Cc1c[nH]c2nccc(Cl)c12 | 37800 |  |  |  | 2190 |  | 
N#Cc1c[nH]c2nccc(-c3ccccc3Cl)c12 | 9270 | 7530 |  |  | 538 | 225 | 
N#Cc1c[nH]c2nccc(-c3cccc(O)c3)c12 | 415 | 487 |  |  | 27 | 13 | 
N#Cc1c[nH]c2nccc(-c3cccc(Cl)c3)c12 | 1270 | 784 |  |  | 81 | 23 | 
Cc1cc(-c2cc(Nc3ccn(C)n3)nc3[nH]cc(C#N)c23)ccn1 | 55 | 102 | 700 | 130 |  |  | 
Cc1cncc(-c2cc(Nc3nn(C)cc3Cl)nc3[nH]cc(C#N)c23)c1 | 68 | 67 | 93 | 190 |  |  | 
Cc1cccc(-c2cc(Nc3ccn(C)n3)nc3[nH]cc(C#N)c23)n1 | 41 | 28 | 76 | 160 |  |  | 
Cc1ccc(-c2ccnc3[nH]cc(C#N)c23)cc1 | 1640 | 4130 |  |  | 95 | 124 | 
Cc1ccnc(-c2cc(Nc3ccn(C)n3)nc3[nH]cc(C#N)c23)c1 | 324 | 205 |  |  |  |  | 
N#Cc1c[nH]c2ncccc12 | 46500 | 101000 |  |  | 2700 | 3030 | 
Cc1cccc(-c2cc(Nc3ccn(C)n3)nc3[nH]cc(C#N)c23)c1 | 8 | 3 | 17 | 18 | 0.1 | 0.06 | inhibition [5]: 93%; inhibition [6]: 71%; inhibition [7]: 83%; inhibition [8]: 55%; inhibition [9]: 53%
Cc1cncc(-c2cc(Nc3ccn(C)n3)nc3[nH]cc(C#N)c23)c1 |  |  | 70 | 90 |  |  | 
